From ChEMBL document CHEMBL1128460, “Design, synthesis, and structure-activity relationships of a new series of alpha-adrenergic agonists: spiro[(1,3-diazacyclopent-1-ene)-5,2'-(1',2',3',4'- tetrahydronaphthalene)]” (J Med Chem, 1995)

Tests used:
[1] = Ratio of C20 obtained in the absence or presence of [C20 (1 mg of yohimbine.) / C20 (control)]; format: functional
Method in brief: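 Pithed rat arterial pressure assay with tertatolol (100 mg/kg) pretreatment, then yohimbine (1 mg/kg) 10 min later. Cumulative iv agonist doses given at 20 s intervals after a further 10 min, C20 (+20 mmHg dose) obtained. Ratio expressed as C20(yohimbine)/C20(control); 3–6 determinations.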

Canis familiaris [2] = organism: Canis familiaris; assay: Maximal contractile response obtained with the agonist (expressed as a percentage of the maximal contraction to phenylephrine in the dog femoral artery); format: functional, Canis lupus familiaris
Method in brief: (§1)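 Vessel segments from mongrel dogs (15–25 kg) anesthetized with pentobarbital (30 mg/kg iv), mounted for isometric tension in physiological saline. Equilibrated 90 min with bath changes every 30 min, rauwolscine (10^-7 M) present throughout. Primed with KCl (100 mM), then phenylephrine (1 µM). Agonist concentration–response curves run at half-log steps, giving EC50 (µM) and Emax as % of phenylephrine maximum; mean ±SD.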

[3] = target: T1, Adrenergic receptor alpha (Rattus norvegicus) (UniProt P15823+P23944+P43140+P22086+P19328+P22909); assay: Alpha adrenergic activity was evaluated as concentration (iv) which increases the arterial pressure by 20 mmHg in the pithed rat; format: functional, organism-based; conditions: Artery
Canis familiaris [4] = organism: Canis familiaris; assay: Maximal contractile response obtained with the agonist (expressed as a percentage of the maximal contraction to phenylephrine in the dog saphenous vein); format: functional, Canis lupus familiaris; method in brief: as §1
Canis familiaris [5] = organism: Canis familiaris; assay: Effective concentration for the agonist in the isolated blood vessel using in vitro saphenous vein; format: functional; conditions: Canis lupus familiaris; method in brief: as §1
[6] = target: T1, Adrenergic receptor alpha (Rattus norvegicus); assay: Alpha adrenergic activity was evaluated as maximal pressure response caused by agonist, expressed in mmHg (the maximum obtained with phenylephrine is 150 mmHg).; format: functional
Canis familiaris [7] = organism: Canis familiaris; assay: Effective concentration for the agonist in the isolated blood vessel using in vitro femoral artery; format: functional; conditions: Canis lupus familiaris; method in brief: as §1
[8] = Ratio of C20 obtained in the absence or presence of [C20 ( 0.1 mg of prazosin ) / C20 (control)]; format: functional
Method in brief: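 Pithed rats pretreated with tertatolol (100 mg/kg), then 10 min later with prazosin (100 µg/kg). Cumulative iv agonist doses given another 10 min later at 20 s intervals. Arterial pressure recorded, C20 (dose giving +20 mmHg) determined. Ratio calculated as C20(prazosin)/C20(control); 3–6 determinations.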

[9] = target: T2, Adrenergic receptor alpha-1 (Rattus norvegicus, UniProt P15823+P23944+P43140); assay: Displacement of [3H]prazosin from rat cortex Alpha-1 adrenergic receptor
T2 sequence (P15823 whole entry): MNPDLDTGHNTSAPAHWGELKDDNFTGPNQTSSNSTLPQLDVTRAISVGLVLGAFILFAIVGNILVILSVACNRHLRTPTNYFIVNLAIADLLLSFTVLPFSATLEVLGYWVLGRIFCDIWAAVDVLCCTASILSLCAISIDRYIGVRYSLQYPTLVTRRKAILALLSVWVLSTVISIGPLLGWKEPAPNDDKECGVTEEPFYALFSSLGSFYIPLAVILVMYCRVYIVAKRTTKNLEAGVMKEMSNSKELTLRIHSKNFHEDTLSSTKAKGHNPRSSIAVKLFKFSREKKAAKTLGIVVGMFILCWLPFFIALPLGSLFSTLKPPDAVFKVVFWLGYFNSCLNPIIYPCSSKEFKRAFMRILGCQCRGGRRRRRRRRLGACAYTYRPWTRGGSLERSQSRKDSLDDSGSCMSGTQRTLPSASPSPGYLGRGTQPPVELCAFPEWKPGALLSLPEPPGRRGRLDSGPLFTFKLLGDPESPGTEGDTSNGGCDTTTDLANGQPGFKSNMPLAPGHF
T2 sequence (P23944 whole entry): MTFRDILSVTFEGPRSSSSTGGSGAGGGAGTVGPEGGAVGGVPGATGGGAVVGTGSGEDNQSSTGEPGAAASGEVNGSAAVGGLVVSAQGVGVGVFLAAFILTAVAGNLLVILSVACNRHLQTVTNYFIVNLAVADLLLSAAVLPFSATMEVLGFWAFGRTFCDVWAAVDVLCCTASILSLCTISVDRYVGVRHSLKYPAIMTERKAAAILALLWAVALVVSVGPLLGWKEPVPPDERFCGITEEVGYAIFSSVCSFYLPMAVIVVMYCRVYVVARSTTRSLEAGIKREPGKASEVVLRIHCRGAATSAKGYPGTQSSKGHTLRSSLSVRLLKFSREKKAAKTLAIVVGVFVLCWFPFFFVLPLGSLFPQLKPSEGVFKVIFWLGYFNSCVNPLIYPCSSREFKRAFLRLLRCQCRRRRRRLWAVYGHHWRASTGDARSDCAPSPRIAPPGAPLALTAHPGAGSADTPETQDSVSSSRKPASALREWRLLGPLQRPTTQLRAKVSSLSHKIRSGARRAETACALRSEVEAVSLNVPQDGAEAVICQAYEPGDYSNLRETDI
T2 sequence (P43140 whole entry): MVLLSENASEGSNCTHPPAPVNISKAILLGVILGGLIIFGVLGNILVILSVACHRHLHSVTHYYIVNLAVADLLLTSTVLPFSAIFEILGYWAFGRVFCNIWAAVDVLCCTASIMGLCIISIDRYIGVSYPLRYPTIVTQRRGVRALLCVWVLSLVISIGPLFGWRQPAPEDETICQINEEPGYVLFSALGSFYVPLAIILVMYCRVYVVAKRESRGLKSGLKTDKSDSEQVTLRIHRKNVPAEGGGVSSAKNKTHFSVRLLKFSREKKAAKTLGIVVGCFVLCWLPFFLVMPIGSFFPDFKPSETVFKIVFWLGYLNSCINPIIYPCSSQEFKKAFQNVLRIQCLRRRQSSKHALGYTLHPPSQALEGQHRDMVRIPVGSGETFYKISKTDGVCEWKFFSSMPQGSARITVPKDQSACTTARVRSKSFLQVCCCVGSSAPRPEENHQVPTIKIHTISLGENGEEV
Method in brief: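 Rat cortex membranes labelled with [3H]prazosin (0.3 nM), nonspecific binding with prazosin (10 µM). Nine drug concentrations spanning 3 log units, IC50 by log-probit analysis. Ki by Cheng–Prusoff using Kd from Scatchard saturation. At least three independent experiments in duplicate.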

SMILES	Ratio [1]	Emax (Canis familiaris [2])	C20 [3]	Emax (Canis familiaris [4])	EC50 (Canis familiaris [5])	Max [6]	EC50 (Canis familiaris [7])	Ratio [8]	Ki [9]
NC1=NC2(CCc3ccccc3C2)CO1 (stereo not drawn)	19.6	18	5.2 µg/kg	76	2.3 µM	95 mmHg	26 µM	3.5	–
COc1cc2c(cc1O)CCC1(CN=CN1)C2 (stereo not drawn)	2.8	69	1.2 µg/kg	97	19 µM	134 mmHg	1.4 µM	9.2	–
Clc1cccc2c1CCC1(CN=CN1)C2 (stereo not drawn)	2.8	–	7 µg/kg	–	–	125 mmHg	–	1.3	–
COc1cccc2c1CCC1(CN=CN1)C2 (stereo not drawn)	4.7	93	0.85 µg/kg	101	0.8 µM	139 mmHg	2 µM	5.4	3.4 µM
CN1C=NC2(CCc3ccccc3C2)C1 (stereo not drawn)	2.5	0	150 µg/kg	31	25 µM	77 mmHg	–	2.1	–
Cc1ccc(C)c2c1CCC1(CN=CN1)C2 (stereo not drawn)	4.8	67	0.5 µg/kg	84	2.4 µM	140 mmHg	3 µM	2.1	–
Oc1cccc2c1CC1(CC2)CN=CN1 (stereo not drawn)	12	22	4.3 µg/kg	66	10 µM	119 mmHg	39 µM	0.9	–
COc1ccc(OC)c2c1CCC1(CN=CN1)C2 (stereo not drawn)	2	77	0.05 µg/kg	106	0.3 µM	128 mmHg	0.12 µM	21	2 µM
CC(C)(C)c1ccc2c(c1)CC1(CC2)CN=CN1 (stereo not drawn)	1.6	0	465 µg/kg	35	40 µM	45 mmHg	–	1.7	–
COc1ccc2c(c1OC)CCC1(CN=CN1)C2 (stereo not drawn)	2.4	21	142 µg/kg	67	52 µM	107 mmHg	50 µM	2.9	–
CCOc1ccc(OC)c2c1CCC1(CN=CN1)C2 (stereo not drawn)	4.8	85	0.06 µg/kg	98	0.8 µM	147 mmHg	0.08 µM	21.5	–
COc1cc(C)cc2c1CCC1(CN=CN1)C2 (stereo not drawn)	1	60	10 µg/kg	81	3.9 µM	136 mmHg	0.8 µM	1.6	0.6 µM
COc1ccc(SC)c2c1C[C@@H]1[C@@H](C2)OCCN1C	2.4	28	23 µg/kg	38	0.023 µM	123 mmHg	38 µM	5.1	–
CCOc1ccc(OCC)c2c1CCC1(CN=CN1)C2 (stereo not drawn)	7.7	55	0.6 µg/kg	68	2.7 µM	157 mmHg	0.85 µM	24	–
CCc1ccc2c(c1)CC1(CC2)CN=CN1 (stereo not drawn)	2.6	0	209 µg/kg	50	75 µM	61 mmHg	–	2.5	–
COc1ccc(Cl)c2c1CCC1(CN=CN1)C2 (stereo not drawn)	–	102	–	106	0.027 µM	–	0.27 µM	–	–
Fc1cc(F)c2c(c1)CC1(CC2)CN=CN1 (stereo not drawn)	5.7	0	31 µg/kg	35	6.3 µM	84 mmHg	–	2.4	–
Cc1ccc2c(c1)CCC1(CN=CN1)C2 (stereo not drawn)	6.1	12	5.4 µg/kg	44	2.1 µM	114 mmHg	14 µM	1.3	–
C1=NC2(CCc3ccccc3C2)CO1 (stereo not drawn)	–	0	> 10000 µg/kg	0	–	38 mmHg	–	–	–
Clc1cc2c(cc1Cl)CC1(CC2)CN=CN1 (stereo not drawn)	3.1	0	33 µg/kg	36	44 µM	101 mmHg	–	7	–
Clc1cc(Cl)c2c(c1)CCC1(CN=CN1)C2 (stereo not drawn)	–	75	4.2 µg/kg	100	6 µM	137 mmHg	8 µM	–	–
NC1=NC2(CCc3ccccc3C2)CN1 (stereo not drawn)	26	2	57 µg/kg	36	52 µM	53 mmHg	50 µM	2.5	–
CC1=NC2(CCc3ccccc3C2)CN1 (stereo not drawn)	5.3	0	166 µg/kg	23	400 µM	113 mmHg	–	1.8	–
COc1cc2c(cc1OC)CC1(CC2)CN=CN1 (stereo not drawn)	–	–	98 µg/kg	–	–	129 mmHg	–	1.8	–
COc1cc2c(c(OC)c1)CCC1(CN=CN1)C2 (stereo not drawn)	2.6	25	7.9 µg/kg	44	7.3 µM	109 mmHg	0.7 µM	2.9	–
CC(C)Oc1ccc2c(c1)CCC1(CN=CN1)C2 (stereo not drawn)	66	0	74 µg/kg	15	3.9 µM	62 mmHg	–	11	–
FC(F)(F)c1ccc2c(c1)CC1(CC2)CN=CN1 (stereo not drawn)	2.7	–	320 µg/kg	7	–	55 mmHg	–	10	–
Clc1cccc2c1CC1(CC2)CN=CN1 (stereo not drawn)	4.7	83	0.3 µg/kg	95	0.24 µM	133 mmHg	1.6 µM	1.9	–
